Experimental data from ChEMBL document CHEMBL4304827, “Design, synthesis and evaluation of structurally diverse chrysin-chromene-spirooxindole hybrids as anticancer agents” (Bioorg Med Chem, 2019).
Activity calls are given as the source filed them. The calls are words filed in the database; no cut-off is given here.

Tests used:
A549 [1] = assay: Induction of apoptosis in human A549 cells assessed as downregulation of Bcl2 protein expression incubated for 24 hrs by Western blot analysis; assay type: functional, cell-based
Outline: (§1)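 A549 cells were treated with various concentrations for 24 h and lysed in RIPA buffer with 1 mM PMSF. Protein (20 μg) was resolved on 8-12% SDS-PAGE and transferred to PVDF. Membranes were blocked in 5% milk and probed with primary antibodies overnight at 4 °C, then with anti-rabbit secondary. Bands were quantified by densitometry. Mean ± SD, ≥3 experiments.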

NCI-H1299 = assay: Antiproliferative activity against human H1299 cells assessed as reduction in cell proliferation incubated for 48 hrs by MTT assay; assay type: functional, cell-based; conditions: NCI-H1299, 48 h
Outline: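 Log-phase cells were plated at 5 × 10^3/well in RPMI-1640 with 10% FBS and cultured 24 h. Compounds were added at graded concentrations (DMSO <0.1%) for 48 h. MTT (5 mg/mL) was added for about 4 h, formazan was dissolved in DMSO and A490 was read. IC50 was calculated from ≥3 independent experiments and reported as mean ± SD. Chrysin served as positive control.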

A549 [2] = assay: Induction of apoptosis in human A549 cells assessed as upregulation of Bax protein expression at 10 uM by Western blot analysis; assay type: functional, cell-based; conditions: TDE = time-dependent effect
Outline: as §1, with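 “exposed to 10 μM” for “treated with various concentrations”, “different times” for “24 h”, “separated” for “resolved”, “incubated” for “probed”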

A549 [3] = assay: Induction of apoptosis in human A549 cells assessed as downregulation of Akt protein expression at 10 uM by Western blot analysis; assay type: functional, cell-based; conditions: TDE = time-dependent effect
Outline: as §1, with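 “exposed to 10 μM” for “treated with various concentrations”, “different times” for “24 h”, “separated” for “resolved”, “incubated” for “probed”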

A549 [4] = assay: Induction of apoptosis in human A549 cells assessed as early apoptotic cells at 5 uM incubated for 24 hrs by annexin V FITC and PI staining based flow cytometry (reference value: 0.53%); assay type: functional
A549 [5] = assay: Induction of apoptosis in human A549 cells assessed as upregulation of Bax protein expression incubated for 24 hrs by Western blot analysis; assay type: functional, cell-based; outline: as §1
A549 [6] = assay: Induction of apoptosis in human A549 cells assessed as necrotic cells at 5 uM incubated for 24 hrs by annexin V FITC and PI staining based flow cytometry (reference value: 2.43%); assay type: functional
A549 [7] = assay: Induction of apoptosis in human A549 cells assessed as upregulation of p53 protein expression incubated for 24 hrs by Western blot analysis; assay type: functional, cell-based; outline: as §1
A549 [8] = assay: Antimigratory activity in human A549 cells assessed as reduction in cell invasion incubated for 36 hrs by matrigel transwell migration assay; assay type: functional, cell-based
Outline: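 Cells were suspended at 1 × 10^4/mL in RPMI-1640 with 1% FBS and seeded in the upper chamber. For the invasion assay the upper chamber was coated with Matrigel. The lower chamber held medium with 10% FBS. Compound was given at various concentrations for 36 h. Membranes were methanol-fixed and stained with 0.1% crystal violet. Cells on the lower side were counted relative to control (100%). Mean ± SD, ≥3 experiments.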

A549 [9] = assay: Induction of apoptosis in human A549 cells assessed as late apoptotic cells at 5 uM incubated for 24 hrs by annexin V FITC and PI staining based flow cytometry (reference value: 1.32%); assay type: functional
A549 [10] = assay: Induction of apoptosis in human A549 cells assessed as upregulation of p53 protein expression at 10 uM by Western blot analysis; assay type: functional, cell-based; conditions: TDE = time-dependent effect
Outline: as §1, with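 “exposed to 10 μM” for “treated with various concentrations”, “different times” for “24 h”, “separated” for “resolved”, “incubated” for “probed”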

A549 [11] = assay: Induction of apoptosis in human A549 cells assessed as increase in caspase 9 activity at 100 uM incubated for 24 hrs by colorimetry relative to control; assay type: functional
Outline: (§2)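 A549 cells were plated at 3 × 10^5/well and cultured 12 h, then treated with various concentrations for 24 h. Cells were lysed on ice for 60 min. Lysate containing 200 μg protein was incubated with caspase-3, -8 or -9 colorimetric substrate at 37 °C for 4 h in the dark, and A405 was read. Activation = (treated − blank)/(control − blank). Mean ± SD, ≥3 experiments.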

A549 [12] = assay: Induction of apoptosis in human A549 cells assessed as necrotic cells at 25 uM incubated for 24 hrs by annexin V FITC and PI staining based flow cytometry (reference value: 2.43%); assay type: functional
A549 [13] = assay: Induction of apoptosis in human A549 cells assessed as increase in caspase 3 activity incubated for 24 hrs by colorimetry; assay type: functional, cell-based; outline: as §2
A549 [14] = assay: Antimigratory activity in human A549 cells assessed as reduction in wound healing incubated for 36 hrs by wound healing assay; assay type: functional, cell-based
Outline: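 Confluent A549 monolayers, seeded at 1 × 10^5 cells/well, were scratched with a pipette tip. Medium was replaced with medium containing various concentrations and cells were incubated 36 h. Migration area was measured by microscopy and expressed as a percentage of control (control = 100%). Mean ± SD, ≥3 independent experiments.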

A549 [15] = assay: Inhibition of colony formation in human A549 cells cultured in plate assessed as decrease in size and number of colonies formed incubated for 10 days by crystal violet staining based fluorescence microscopy; assay type: functional, cell-based
Outline: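 Log-phase A549 cells were seeded at 1 × 10^3/well and cultured 24 h. Medium containing various concentrations was added and cells were grown 10 days. Colonies were fixed in 4% paraformaldehyde for 30 min, stained with 0.1% crystal violet and imaged by microscopy. Colony percentage was calculated relative to control colonies. Mean ± SD, ≥3 experiments.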

A549 [16] = assay: Induction of apoptosis in human A549 cells assessed as increase in caspase 3 activity at 100 uM incubated for 24 hrs by colorimetry relative to control; assay type: functional; outline: as §2
A549 [17] = assay: Induction of apoptosis in human A549 cells assessed as increase in DNA ladder formation incubated for 24 hrs by agarose gel electrophoresis method; assay type: functional, cell-based
Outline: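 A549 cells were treated with various concentrations for 24 h. Genomic DNA was isolated by lysis, RNase A and proteinase K digestion, then ethanol precipitation. DNA was run on a 2% agarose gel to visualize ladder formation.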

A549 [18] = assay: Induction of apoptosis in human A549 cells assessed as chromatin shrinkage and apoptotic body formation at higher concentrations incubated for 24 hrs by AO-EB staining based fluorescence microscopy; assay type: functional, cell-based
Outline: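 A549 cells were plated at 3 × 10^5/well and cultured 12 h, then exposed to various concentrations for 24 h. Morphology was observed by microscopy. AO-EB stain (1 mg/mL each, in PBS) was applied for 10 min at room temperature in the dark. Harvested cells were stained with PI for 15 min at room temperature in the dark, then washed. Both stains were examined by fluorescence microscopy.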

A549 [19] = assay: Induction of apoptosis in human A549 cells assessed as upregulation of p21 protein expression at 10 uM by Western blot analysis; assay type: functional, cell-based; conditions: TDE = time-dependent effect
Outline: as §1, with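 “exposed to 10 μM” for “treated with various concentrations”, “different times” for “24 h”, “separated” for “resolved”, “incubated” for “probed”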

A549 [20] = assay: Induction of apoptosis in human A549 cells assessed as viable cells at 25 uM incubated for 24 hrs by annexin V FITC and PI staining based flow cytometry (reference value: 95.7%); assay type: functional; conditions: A549, 24 h, read-out: Activity
A549 [21] = assay: Induction of apoptosis in human A549 cells assessed as late apoptotic cells at 50 uM incubated for 24 hrs by annexin V FITC and PI staining based flow cytometry (reference value: 1.32%); assay type: functional
A549 [22] = assay: Induction of apoptosis in human A549 cells assessed as increase in caspase 8 activity incubated for 24 hrs by colorimetry; assay type: functional, cell-based; outline: as §2

**Q.** Which inhibition (A549 [1]) does the source give for `CN1C(=O)C2(C(C#N)=C(N)Oc3cc4oc(-c5ccccc5)cc(=O)c4c(O)c32)c2cc(Br)ccc21` (stereo not drawn) here?
**A.** The inhibition was “Dose-dependent effect”.

**Q.** What about the IC50 (NCI-H1299) of the same molecule?
**A.** The IC50 was 7.61 µM.

**Q.** And the Activity (A549 [2])?
**A.** Its Activity is “Tde”.

**Q.** What about the inhibition (A549 [3]) of the same molecule?
**A.** The inhibition was “Tde”.

**Q.** What about the Activity (A549 [4]) of the same molecule?
**A.** The Activity was 6.53%.

**Q.** And the Activity (A549 [5])?
**A.** Its Activity is “Dose-dependent effect”.

**Q.** And the Activity (A549 [6])?
**A.** The Activity was 0.732%.

**Q.** And the Activity (A549 [7])?
**A.** The Activity was “Dose-dependent effect”.

**Q.** And the inhibition (A549 [8])?
**A.** The inhibition was “Dose-dependent effect”.

**Q.** And the Activity (A549 [9])?
**A.** Its Activity is 6.73%.

**Q.** What about the Activity (A549 [10]) of the same molecule?
**A.** Its Activity is “Tde”.

**Q.** What about the “fold change (FC)” value (A549 [11]) of the same molecule?
**A.** The value was 1.81.

**Q.** What about the Activity (A549 [12]) of the same molecule?
**A.** The Activity was 2.97%.

**Q.** What about the Activity (A549 [13]) of the same molecule?
**A.** Its Activity is “Dose-dependent effect”.

**Q.** What about the inhibition (A549 [14]) of the same molecule?
**A.** The inhibition was “Dose-dependent effect”.

**Q.** What about the inhibition (A549 [15]) of the same molecule?
**A.** The inhibition was “Dose-dependent effect”.

**Q.** What about the “fold change (FC)” value (A549 [16]) of the same molecule?
**A.** The value was 5.24.

**Q.** And the Activity (A549 [17])?
**A.** Its Activity is “Dose-dependent effect”.

**Q.** What about the Activity (A549 [18]) of the same molecule?
**A.** The Activity was “Active”.

**Q.** And the Activity (A549 [19])?
**A.** The Activity was “Tde”.

**Q.** What about the viability at 25 µM (A549 [20]) of the same molecule?
**A.** The viability at 25 µM was 73.5%.

**Q.** What about the Activity (A549 [21]) of the same molecule?
**A.** Its Activity is 24.8%.

**Q.** And the Activity (A549 [22])?
**A.** The Activity was “Dose-dependent effect”.
